Assay outcomes from PubChem BioAssay.
PPC-1+TRAIL kill: PPC-1 cancer cell killing with TRAIL present. PPC-1 cells + TRAIL, ATPLite viability luminescence. cell killing (% activity), % at 4 µM or 5 µM. actives 0.41% (n = 220,000);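 active = cell killing above 50% in the first pass at 4 µM, then a duplicate retest at 5 µM averaging 50% or more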;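 note: plate controls were cells with TRAIL plus DMSO for no effect and medium-only wells lacking cells for full effect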
STAT1 blocker: inhibitors of IFN-gamma induced STAT1 signaling | NIH 3T3 STAT1-luciferase reporter, luminescence | inhibition, % at 5.5 µM | actives 0.35% (n = 200,000) | AID 920;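 active = inhibition above a set limit, the mean inhibition across all tested compounds plus 3 SD, cut at about 34% in these data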;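 note: 0% = IFN-gamma with DMSO and 100% = IFN-gamma with 300 µM nifuroxazide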
STAT3 blocker: inhibitors of IL-6 induced STAT3 signaling; U3A cells, IL-6 STAT3-luciferase reporter, luminescence; host cell line lacks STAT1; inhibition, % at 5.5 µM; actives 0.89% (n = 190,000); AID 862;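 active = inhibition above the mean inhibition across all screened compounds plus 3 SD, cut at about 44% in these data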;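 note: 0% = DMSO only wells and 100% = 100 µM nifuroxazide control wells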
STAT3 activator: increases IL-6 driven STAT3 reporter signal; actives 0.91% (n = 190,000); activation (% of control), % at 5.6 µM; U3A cells, IL-6 STAT3-luciferase reporter, luminescence; 100% = signal with IL-6 EC80 alone;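 active = activation above the screen-wide mean of compound activation plus 3 SD, cut at about 130% in these data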;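 note: 0% = background luminescence of wells with medium and substrate only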
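Material: human U3A cells carrying STAT3-luciferase construct. Measured by: reporter luminescence signal. Timing: compound 1 h, then IL-6 6 h at 37 °C.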
TRAIL sens C8: sensitizes caspase-8 expressing cells to TRAIL. inhibition (viability loss, TRAIL sensitization), % at 10 µM. AID 624354. NB7+C8 cells + TRAIL, ATPlite viability luminescence. actives 1% (n = 360,000);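 active = compounds causing at least 50% loss of cell viability in the single-dose screen, relative to plate controls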
PPC1 cytotox: kills PPC-1 cells. shares compounds with PPC-1+TRAIL kill. PPC-1 viability, ATPlite luminescence, overnight. cytotoxicity, % at 5 µM. AID 1447. actives 50% (n = 1,200);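 active = reconfirmed compounds whose average cytotoxicity reaches 50% or more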;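 note: 0% = DMSO-treated cells and 100% = wells holding medium but no cells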
* = called active by the depositor; . = no result shown. The list is not random: actives were taken first. Their share in the collection is about 1.8%.

SMILES | PPC-1+TRAIL kill | STAT1 blocker | STAT3 blocker | STAT3 activator | TRAIL sens C8 | PPC1 cytotox
Cc1cc(OCC(=O)Nc2c(C(C)C)cccc2C(C)C)no1 | . | . | . | . | 2.7 | .
CCCCN1C(=O)C(NC(C)=O)c2cc(Br)ccc21 (stereo not given) | 0.3 | -3.1 | -9.1 | 111.9 | 10.2 | -13.9
CC1CCN(C(=O)CN2C(=O)NC(C)(c3ccc4ccccc4c3)C2=O)CC1 (stereo not given) | . | . | . | . | 4.4 | .
Cc1cc(C)c(C#N)c(SCc2nc3ccccc3c(=O)[nH]2)n1 | 80.5* | -13.7 | 26.2 | 81.8 | 77.3* | 78.8*
COc1ccc(-c2cc(C(=O)N3CCN(c4ccccn4)CC3)c3ccccc3n2)cc1 | 51.2* | -9.3 | -6.7 | 110.2 | 58.5* | 52.7*
CN(C)S(=O)(=O)c1ccc(C(=O)Nc2ccc(S(=O)(=O)NC3=NCCCCC3)cc2)cc1 | -5.0 | -11.5 | -5.0 | 104.4 | -4.0 | -10.5
Cc1ccc(-c2cc(C(=O)N3CCN(c4ccc(F)cc4)CC3)c3ccccc3n2)o1 | 33.1 | 4.3 | -7.5 | 112.2 | 10.8 | 30.3
O=C(c1ccccc1)n1c(=S)nc2ccccn21 | 72.3* | . | . | . | 84.0* | 73.6*
COc1ccc(COC(=O)C2=C(C)NC(=O)NC2c2ccccc2)cc1 (stereo not given) | . | . | . | . | -0.1 | .
CC1(C)OC2C(CO)OC(n3cnc4c(=S)nc(N)[nH]c43)C2O1 (stereo not given) | . | . | . | . | 11.0 | .
CC(C)(C)c1ccc(-c2nnc(N)s2)cc1 | 47.4 | -36.1 | 17.2 | 94.2 | 70.6* | 47.7
O=C(O)c1cccnc1C(=O)c1ccccc1 | . | . | . | . | -0.4 | .
CCOc1ccc(-c2ccc(SC)nn2)cc1 | 91.5* | 80.7* | 110.1* | 14.3 | 92.1* | 90.9*
CCc1ccc2oc(-c3cccc(N)c3)nc2c1 | 46.5 | -17.8 | 5.2 | 97.1 | 81.8* | 48.5
Cc1ccc(-c2cc(=O)c3cc(C)ccc3[nH]2)cc1 | 78.8* | -51.0 | 34.6 | 68.6 | 85.5* | 79.9*
CCn1c(SC)nc2c(c1=O)SC(C)C2 (stereo not given) | 3.3 | 2.8 | 15.1 | 92.3 | -3.4 | 3.6
O=C(/C=C/c1ccc(Br)cc1)NC(=O)c1ccccc1O | 61.5* | 1.5 | 24.4 | 83.3 | 62.7* | 62.1*
CCN(CC)c1ccc(NC(=O)c2ccco2)cc1 | 57.6* | -27.7 | 20.0 | 88.3 | 62.0* | 61.4*
C[C@H](O)[C@@H]1C(=O)N2CCc3ccc(-c4ccccc4)cc3[C@@H]2C[C@@H]1N(C)C(=O)c1ccco1 | . | . | . | . | -1.3 | .
CC(C)NC(=O)Nc1ccc2c(c1)C(=O)N([C@@H](C)CO)C[C@@H](C)[C@H](CN(C)Cc1ccccc1)OCCCC[C@H](C)O2 | . | . | . | . | -13.8 | .
Cc1noc(C)c1COc1ccc(C(=O)NCc2cccs2)cc1 | . | . | . | . | -1.6 | .
O=C(Nc1ccccn1)c1cc2ccccc2o1 | 81.3* | 53.4* | 89.4* | 26.4 | 83.2* | 79.7*
COc1ccc(-c2cc(-c3ccc(OC)cc3)c(C#N)c(SC)n2)cc1 | 3.0 | -2.7 | 8.4 | 96.1 | 9.5 | .
N=c1c2c(n(Cc3ccc(F)cc3)c3c1CCC3)CCCC2 | 11.7 | 9.2 | 25.0 | 82.3 | 27.1 | .
CC(=O)Nc1nc2ccccc2n1Cc1ccccc1Cl | -3.0 | . | . | . | 18.4 | .
SMILES | PPC-1+TRAIL kill | STAT1 blocker | STAT3 blocker | STAT3 activator | TRAIL sens C8 | PPC1 cytotox
Cc1cccc(C(=O)n2c(=S)nc3ccccn32)c1 | 69.7* | -100.5 | -2.9 | 109.3 | 73.5* | 69.5*
Cc1nc2ccccc2n1C(c1cccnc1)c1nc2ccccc2[nH]1 (stereo not given) | . | . | . | . | -7.2 | .
Cc1ccc(N(CC(=O)NC(C)C)C(=O)CCC(=O)Nc2ccccn2)c(C)c1 | . | . | . | . | 13.5 | .
O=C1CN(S(=O)(=O)c2cc(Br)ccc2Br)CCN1 | . | . | . | . | 0.2 | .
COc1ccc(Nc2nc(-c3cccs3)cs2)c(OC)c1 | -3.6 | -69.6 | -8.5 | 110.2 | -4.3 | .
O=C(COC(=O)COc1ccccc1)Nc1ccc(Br)cc1Br | . | . | . | . | -16.0 | .
COc1cc2c(C#Cc3cccnc3)c(-c3ccsc3)oc(=O)c2cc1OC | . | . | . | . | -7.4 | .
COC(=O)c1ccccc1NC(=O)Cn1c(CCC(=O)O)ccc1-c1cccs1 | 6.5 | 2.1 | 4.0 | 103.1 | 7.2 | 14.9
CCOC(=O)/C(C#N)=C/c1c[nH]c2ccccc12 | 5.1 | -20.5 | -33.6 | 128.7 | -11.1 | .
COc1ccc(-c2ccc(SCC(=O)Nc3nnc(C)s3)nn2)cc1 | 50.5* | -19.5 | 4.9 | 100.1 | 54.9* | 50.1*
O=C(NCCN1CCC(n2c(=O)[nH]c3ccccc32)CC1)c1cccs1 | . | . | . | . | 24.3 | .
CCC(C)c1ccc(-c2cc(C(=O)OCC(=O)Nc3cc(C)on3)c3ccccc3n2)cc1 (stereo not given) | 82.8* | -9.4 | 20.4 | 83.0 | 82.5* | 80.1*
Cc1ccc(NC(=O)c2ccc(OC(=O)c3ccco3)cc2)cc1 | 30.1 | -36.6 | -20.3 | 117.3 | 33.6 | 34.8
Nc1ccn([C@@H]2O[C@H](CNCc3cccc(OC4CCCC4)c3)[C@@H](O)[C@H]2O)c(=O)n1 | . | . | . | . | 3.7 | .
CCOC(=O)c1c(Nc2ccccc2N)cc(C)nc1C | -4.2 | -3.1 | 6.2 | 97.2 | 0.0 | -26.4
Cc1nn(C(C)(C)C)c(C)c1/C=N/OC(=O)Nc1ccc(Cl)cc1 | 85.4* | . | . | . | 88.3* | 86.2*
CCOC(=O)COc1ccc2c3c(c(=O)oc2c1C)CCC3 | 7.6 | 8.8 | 32.9 | 74.8 | 0.7 | 13.8
CC1Cc2ccccc2N1C(=O)c1cc2cccnc2n(C)c1=O (stereo not given) | . | . | . | . | -9.0 | .
Cc1ccc(OCc2nc(-c3ccccn3)no2)c(Br)c1 | 34.6 | 48.1* | 83.3* | 33.9 | 59.0* | 37.1
COc1cc(/C=C(/C(=O)c2cccs2)c2nc3ccccc3[nH]2)ccc1O | 17.6 | 4.6 | -40.6 | 135.7* | 25.2 | 13.9
O=C(COc1ccc(S(=O)(=O)N2CCOCC2)cc1)Nc1cccc([N+](=O)[O-])c1 | . | . | . | . | -1.0 | .
Nc1cccc(-c2nc3ccc(N)cc3s2)c1 | 74.1* | -26.0 | -4.0 | 106.5 | 69.8* | 71.6*
CCOC(=O)c1[nH]c2ccccc2c1NC(=O)C(C)(C)C | 20.3 | 0.0 | 2.9 | 102.0 | -6.0 | .
Cc1ccccc1-c1nc2ccccc2[nH]1 | 29.2 | -30.6 | -0.9 | 101.9 | 2.6 | .
N#Cc1nc(-c2ccco2)oc1N1CCC(C(N)=O)CC1 | -4.0 | 1.7 | 4.5 | 98.5 | -5.9 | -1.7
SMILES | PPC-1+TRAIL kill | STAT1 blocker | STAT3 blocker | STAT3 activator | TRAIL sens C8 | PPC1 cytotox
O=C1c2ccccc2C(=O)C1c1ccnc2ccccc12 | 86.0* | 42.9* | 58.1* | 53.5 | 90.2* | 87.1*
CCOC(=O)c1cccc(C(=O)Nc2nc3ccc(OC)cc3s2)n1 | 68.3* | -14.7 | 39.8 | 69.0 | 81.9* | 67.3*
Cc1cnc(NC(=O)COc2ccccc2Cl)s1 | 60.0* | 60.8* | 92.3* | 26.2 | 77.4* | 58.8*
c1c2c(cc3sc(N4CCOCC4)nc13)OCCO2 | 63.4* | 51.4* | 88.8* | 23.4 | 78.0* | 60.5*
COc1ccc(C(c2nnnn2Cc2ccccc2)N2CCN(c3nc4ccccc4s3)CC2)cc1 (stereo not given) | -4.9 | -2.1 | -4.4 | 109.4 | 7.0 | .
CNc1nc(N/N=C/c2cc3c(cc2[N+](=O)[O-])OCO3)nc(Nc2ccccc2)n1 | 26.1 | -15.0 | 14.9 | 89.2 | -6.3 | .
Nc1ccc(-c2nc3ccc(N)cc3s2)cc1 | 82.2* | . | . | . | 84.2* | 80.3*
Cc1cccn2c1nc(=S)n2C(=O)c1ccco1 | 28.3 | -119.5 | -9.5 | 111.8 | 40.6 | .
O=C(COc1ccccc1Cl)OCC(=O)N1CCN(S(=O)(=O)c2ccccc2)CC1 | 10.5 | 6.0 | -2.8 | 105.5 | -16.2 | 7.9
